B1: tRNA (parent)
chain: GUUCCGUUGGCGUAAUGGUAACGCGUCUCCCUCCUAAGGAGAAGACUGCGGGUUCGAGUCCCGUACGGAACG

Variants of: B1
Assay: yeast fitness, log relative to wild type (ln ratio); higher = fitter; tRNA-Arg(CCU), competitive growth, 37 C, 1 M NaCl
In short: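 Variants were counted by 125 bp paired-end Illumina sequencing after pools of a combinatorial tRNA-Arg(CCU) library, held on a HIS3 centromeric plasmid in BY4742 lacking the chromosomal gene, grew ~6.5 generations (~26.5 h) in SC-HIS 1M NaCl at 37 °C. Each genotype's fitness is the natural log of its generations relative to the wild type's. Generations were OD-scaled log2 output/input frequencies, inverse-variance weighted over replicates.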

Question: For U2C G6U A43C C46U A69G A70U, which “yeast fitness (ln)” value is on record?
Answer: Its value is -0.0621.

Question: For U2C G6U A43C C46U A69G A70G, which “yeast fitness (ln)” value is on record?
Answer: Its value is -0.3.

Question: For U2C G6A A43C C46U C66A A70G, which “yeast fitness (ln)” value is on record?
Answer: The value was -0.123.

Question: For U2C G6A A43C C46U C66A A70U, which “yeast fitness (ln)” value is on record?
Answer: The value was -0.0148.

Question: For U2C G6A C27U A43C C46U C66A C71U, which “yeast fitness (ln)” value is on record?
Answer: Its value is -0.216.

Question: With U2C G6A C27U A43C C46U A69G C71U as the variant, how does the “yeast fitness (ln)” value read?
Answer: Its value is -0.113.

Question: For U2C G6A C66U, which “yeast fitness (ln)” value is on record?
Answer: The value was 0.00772.

Question: With U2C G6A A43C C46U A69G A70U C71U as the variant, how does the “yeast fitness (ln)” value read?
Answer: Its value is -0.399.

Question: Which “yeast fitness (ln)” value does the source give for U2C G6U A43C C46U C66U C71U here?
Answer: The value was -0.242.

Question: For U2C G6U A43C C66U A69G C71U, which “yeast fitness (ln)” value is on record?
Answer: Its value is -0.454.

Question: With U2C G6U A43C A70U C71U as the variant, how does the “yeast fitness (ln)” value read?
Answer: The value was -0.198.

Question: For U2C G6A A43C C66U A69G A70G, which “yeast fitness (ln)” value is on record?
Answer: The value was -0.0192.

Question: For U2C G6A A43C C66U A69G A70U, which “yeast fitness (ln)” value is on record?
Answer: Its value is -0.232.

Question: Which “yeast fitness (ln)” value does the source give for U2C C66A A70U C71U here?
Answer: The value was -0.0799.

Question: Which “yeast fitness (ln)” value does the source give for U2C G6A A43C C46U A69G A70U here?
Answer: The value was -0.0634.

Question: For U2C G6A A43C C46U A69G A70G, which “yeast fitness (ln)” value is on record?
Answer: Its value is -0.241.

Question: With U2C G6A C27U A43C C46U A70G as the variant, how does the “yeast fitness (ln)” value read?
Answer: Its value is -0.133.

Question: Which “yeast fitness (ln)” value does the source give for U2C G6A C27U A43C C46U A70U here?
Answer: Its value is -0.0327.

Question: With U2C G6A C27U C46U A70U C71U as the variant, how does the “yeast fitness (ln)” value read?
Answer: Its value is -0.123.

Question: For U2C C46U C66A C71U, which “yeast fitness (ln)” value is on record?
Answer: The value was -0.0793.

Question: Which “yeast fitness (ln)” value does the source give for U2C G6A A70G C71U here?
Answer: The value was -0.105.

Question: With U2C G6A C27U A70U as the variant, how does the “yeast fitness (ln)” value read?
Answer: The value was -0.0574.

Question: For U2C G6A C27U A70G, which “yeast fitness (ln)” value is on record?
Answer: Its value is -0.167.

Question: Which “yeast fitness (ln)” value does the source give for U2C G6A C66U A69G C71U here?
Answer: The value was -0.225.

Question: For U2C G6A A43C C46U C66U A70G C71U, which “yeast fitness (ln)” value is on record?
Answer: Its value is -0.0112.

Question: Which “yeast fitness (ln)” value does the source give for U2C G6A C66U A70G C71U here?
Answer: Its value is -0.0109.

Question: With U2C G6A C27U C46U A69G A70G C71U as the variant, how does the “yeast fitness (ln)” value read?
Answer: The value was -0.331.

Question: With U2C G6A C46U C66U A69G A70U C71U as the variant, how does the “yeast fitness (ln)” value read?
Answer: The value was -0.419.

Question: For U2C G6A A43C C46U C66A, which “yeast fitness (ln)” value is on record?
Answer: Its value is -0.2.

Question: With U2C G6A A43C C46U C66U as the variant, how does the “yeast fitness (ln)” value read?
Answer: The value was -0.0992.

Question: For U2C G6A A69G A70G C71U, which “yeast fitness (ln)” value is on record?
Answer: Its value is -0.394.

Question: For U2C G6A C27U A43C C46U C66A A69G A70G C71U, which “yeast fitness (ln)” value is on record?
Answer: The value was -0.19.

Question: With U2C G6A A43C C46U A70U C71U as the variant, how does the “yeast fitness (ln)” value read?
Answer: The value was -0.09.

Question: Which “yeast fitness (ln)” value does the source give for U2C G6A C27U C71U here?
Answer: Its value is -0.212.

Question: With U2C G6A A43C C66U C71U as the variant, how does the “yeast fitness (ln)” value read?
Answer: The value was -0.115.

Question: Which “yeast fitness (ln)” value does the source give for U2C G6A A69G C71U here?
Answer: The value was -0.176.

Question: Which “yeast fitness (ln)” value does the source give for U2C G6A A43C C46U A70U here?
Answer: Its value is -0.0234.

Question: With U2C G6A A43C C46U A70G as the variant, how does the “yeast fitness (ln)” value read?
Answer: Its value is -0.0922.

Question: For U2C G6A C27U C66U A69G A70U, which “yeast fitness (ln)” value is on record?
Answer: Its value is -0.138.

Question: Which “yeast fitness (ln)” value does the source give for U2C G6A C27U C66U A69G A70G here?
Answer: Its value is -0.0504.

Question: Which “yeast fitness (ln)” value does the source give for U2C G6U A43C C46U C66U A69G C71U here?
Answer: Its value is -0.347.

Question: Which “yeast fitness (ln)” value does the source give for U2C G6U A43C C46U C66A A69G A70U C71U here?
Answer: Its value is -0.396.

Question: With U2C G6A C46U C66U A69G C71U as the variant, how does the “yeast fitness (ln)” value read?
Answer: The value was -0.183.

Question: Which “yeast fitness (ln)” value does the source give for U2C C66A A69G A70G C71U here?
Answer: The value was -0.105.

Question: Which “yeast fitness (ln)” value does the source give for U2C G6A A69G A70U C71U here?
Answer: Its value is -0.174.

Question: Which “yeast fitness (ln)” value does the source give for U2C C46U C66U A70U C71U here?
Answer: Its value is -0.155.

Question: Which “yeast fitness (ln)” value does the source give for U2C G6A C27U C46U C71U here?
Answer: Its value is -0.119.

Question: Which “yeast fitness (ln)” value does the source give for U2C G6A C46U C66U A70G C71U here?
Answer: The value was -0.00476.

Question: Which “yeast fitness (ln)” value does the source give for U2C G6A C27U A43C C46U C66U A69G A70U here?
Answer: Its value is -0.173.

Question: For U2C G6A C27U A43C C46U C66U A69G A70G, which “yeast fitness (ln)” value is on record?
Answer: Its value is -0.0296.

Question: Which “yeast fitness (ln)” value does the source give for U2C G6A C27U A43C C46U A69G A70G C71U here?
Answer: Its value is -0.13.

Question: Which “yeast fitness (ln)” value does the source give for U2C G6A C27U C46U A69G A70U C71U here?
Answer: The value was -0.295.

Question: With U2C C46U C66U A69G as the variant, how does the “yeast fitness (ln)” value read?
Answer: Its value is -0.224.

Question: For U2C G6A C27U C46U C66U A69G A70U C71U, which “yeast fitness (ln)” value is on record?
Answer: Its value is -0.289.

Question: Which “yeast fitness (ln)” value does the source give for U2C G6U A43C C46U C66U A70G here?
Answer: Its value is -0.0851.

Question: With U2C G6U A43C C46U C66U A70U as the variant, how does the “yeast fitness (ln)” value read?
Answer: Its value is -0.123.

Question: For U2C G6A C27U C46U C66U A69G A70G C71U, which “yeast fitness (ln)” value is on record?
Answer: Its value is -0.0479.

Question: Which “yeast fitness (ln)” value does the source give for U2C C46U C66U A70U here?
Answer: Its value is -0.2.

Question: For U2C C46U C66U A70G, which “yeast fitness (ln)” value is on record?
Answer: The value was 0.0022.

Question: Which “yeast fitness (ln)” value does the source give for U2C C27U C66U C71U here?
Answer: Its value is -0.177.

Question: For U2C G6U A43C A70G C71U, which “yeast fitness (ln)” value is on record?
Answer: Its value is -0.185.

Question: Which “yeast fitness (ln)” value does the source give for U2C G6U A43C C46U C66A A70G here?
Answer: The value was 0.0031.

Question: With U2C G6U A43C C46U C66A A70U as the variant, how does the “yeast fitness (ln)” value read?
Answer: Its value is -0.21.

Question: Which “yeast fitness (ln)” value does the source give for U2C C66A A69G A70U here?
Answer: Its value is -0.0958.

Question: Which “yeast fitness (ln)” value does the source give for U2C C66A A69G A70G here?
Answer: Its value is -0.0883.

Question: For U2C G6A A43C C46U C66A A69G A70G C71U, which “yeast fitness (ln)” value is on record?
Answer: The value was -0.112.

Question: For U2C G6U A43C C46U A69G C71U, which “yeast fitness (ln)” value is on record?
Answer: The value was -0.17.

Question: Which “yeast fitness (ln)” value does the source give for U2C G6A A43C C46U A70G C71U here?
Answer: The value was -0.112.

Question: Which “yeast fitness (ln)” value does the source give for U2C G6U A43C A69G A70G here?
Answer: Its value is -0.143.

Question: For U2C G6U A43C A69G A70U, which “yeast fitness (ln)” value is on record?
Answer: Its value is -0.152.

Question: Which “yeast fitness (ln)” value does the source give for U2C G6A C27U A43C C66U A69G C71U here?
Answer: Its value is -0.35.

Question: With U2C C46U C66A A70G as the variant, how does the “yeast fitness (ln)” value read?
Answer: The value was -0.0556.

Question: With U2C C46U C66A A70U as the variant, how does the “yeast fitness (ln)” value read?
Answer: Its value is 0.075.

Question: For U2C G6A C46U C66U A70G, which “yeast fitness (ln)” value is on record?
Answer: Its value is -0.00418.

Question: With U2C G6A C46U C66U A70U as the variant, how does the “yeast fitness (ln)” value read?
Answer: Its value is -0.0206.

Question: For U2C C66A C71U, which “yeast fitness (ln)” value is on record?
Answer: The value was -0.0382.

Question: With U2C G6A C27U A43C C46U A69G A70G as the variant, how does the “yeast fitness (ln)” value read?
Answer: The value was -0.0933.

Question: With U2C G6A C27U A43C C46U A69G A70U as the variant, how does the “yeast fitness (ln)” value read?
Answer: The value was -0.122.

Question: Which “yeast fitness (ln)” value does the source give for U2C G6A C27U C46U C66U A70U C71U here?
Answer: Its value is -0.174.

Question: With U2C G6A C46U C66A A69G A70G C71U as the variant, how does the “yeast fitness (ln)” value read?
Answer: The value was -0.258.

Question: With U2C G6A C46U C71U as the variant, how does the “yeast fitness (ln)” value read?
Answer: Its value is -0.0887.

Question: With U2C G6A A43C C66U as the variant, how does the “yeast fitness (ln)” value read?
Answer: The value was -0.121.

Question: Which “yeast fitness (ln)” value does the source give for U2C G6A C27U C46U C66U A70G C71U here?
Answer: The value was -0.0332.
